From ChEMBL document CHEMBL1145814, “Antiretroviral activity of semisynthetic derivatives of glycopeptide antibiotics” (J Med Chem, 2003)
≈ marks a conversion by molar mass, not a printed value. Where “and” joins values, the source holds several entries; their conditions need not be identical. Equal values may be shown once.

Key:
Mus musculus [1] = organism: Mus musculus; assay: Minimal inhibitory concentration required to cause a microscopic detectable alteration of C3H/3T3 embryo murine fibroblast cell morphology; type: functional
Procedure, shortened: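 Uninfected C3H/3T3 murine embryo fibroblast cultures were exposed to test compound and checked microscopically for changes in cell morphology. The MIC is the concentration causing a microscopically detectable alteration of morphology.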

CCRF-CEM = assay: Inhibitory concentration against proliferation of human T-lymphocytic (CEM) cells; type: functional, cell-based
Procedure, shortened: (§1)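 (5–7.5) × 10^4 cells per well were incubated with test compound at 37 °C in a humidified CO2 atmosphere. L1210 murine leukemia cells grew for 48 h, and CEM and Molt4/clone 8 human lymphocytes grew for 72 h. Cells were then counted with a Coulter counter. IC50 is the concentration inhibiting proliferation by 50%.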

[2] = system: Human immunodeficiency virus 2; assay: Concentration required to protect human T-lymphocytic cells against the cytopathogenicity of HIV-2; type: functional, organism-based
[3] = system: Human immunodeficiency virus 1; assay: Effective concentration of compound required to protect human T-lymphocytic cells against the cytopathogenicity of HIV-1; type: functional, organism-based
L1210 = assay: Inhibitory concentration of compound against proliferation of murine lukemia cells L1210 was determined; type: functional, cell-based; conditions: Mus musculus; procedure, shortened: as §1
MOLT-4 = assay: Inhibitory concentration of compound against proliferation of human T-lymphocytic cells MOLT-4/C8 was determined; type: functional, cell-based; procedure, shortened: as §1
Mus musculus [4] = organism: Mus musculus; assay: Effective concentration of compound required to protect C3H/3T3 embryo murine fibroblasts against the MSV induced transformation; type: functional, organism-based
Procedure, shortened: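 Monolayer murine embryo fibroblast C3H/3T3 cultures were infected with Moloney murine sarcoma virus at 75 focus-forming units and cultured with test compound. Transformation was examined microscopically on day 6 postinfection. EC50 is the concentration protecting cells against MSV-induced transformation by 50%.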

Row | Structure (SMILES) | IC50 (CCRF-CEM; Homo sapiens, CCRF-CEM) [µM] | EC50 ([2]; Human immunodeficiency virus 2) [µM] | EC50 ([3]; Human immunodeficiency virus 1) [µM] | IC50 (L1210) [µM] | IC50 (MOLT-4) [µM] | IC50 (CCRF-CEM; ccrf-cem) [µM] | EC50 [2] | EC50 [3] [µM] | MIC (Mus musculus [1]) [µM] | EC50 (Mus musculus [4]; Mus musculus, C3H/3T3) [µM] | EC50 (Mus musculus [4]) [µM]
1 | CN[C@H](CC(C)C)C(=O)N[C@H]1C(=O)N[C@@H](CC(N)=O)C(=O)N[C@H]2C(=O)N[C@H]3C(=O)N[C@H](C(=O)N[C@H](C(=O)NCc4ccc(-c5ccccc5)cc4)c4cc(O)cc(O)c4-c4cc3ccc4O)[C@H](O[C@H]3C[C@](C)(N)[C@@H](O)[C@H](C)O3)c3ccc(cc3)Oc3cc2cc(c3O[C@@H]2O[C@H](CO)[C@@H](O)[C@H](O)[C@H]2O[C@H]2C[C@](C)(N)[C@@H](O)[C@H](C)O2)Oc2ccc(cc2Cl)[C@H]1O | 35 | > 10 | > 10 | 41 | 34 |  |  |  | 4 (≈ 6.89 µg/mL) | > 0.8 | 
2 | COC(=O)[C@H]1NC(=O)C2NC(=O)C(NC(=O)[C@@H]3NC(=O)[C@H]4NC(=O)[C@H](NC(=O)[C@H](N)c5ccc(O)c(c5)Oc5cc4cc(O)c5C)[C@H](O)c4ccc(cc4)Oc4cc3cc(c4OC3OC(CO[C@H]4O[C@H](C)[C@@H](O)[C@@H](O)[C@@H]4O)C(O)C(O)C3OC3OC(CO)C(O)C(O)C3OC3OCC(O)C(O)C3O)Oc3ccc(cc3)[C@H]2O[C@@H]2C[C@@H](N)[C@@H](O)[C@@H](C)O2)c2ccc(O)c(c2)-c2c(O[C@@H]3O[C@H](CO)[C@@H](O)[C@@H](O)[C@@H]3O)cc(O)cc21 (stereo partly specified) | > 500 | > 250 | > 250 | > 500 | > 500 |  |  |  | > 100 | > 100 | 
3 | NC1Cc2ccc(c(Cl)c2)Oc2cc3cc(c2O)Oc2ccc(cc2Cl)C(O)C2NC(=O)C(NC(=O)C3NC(=O)C(c3cc(O)cc(Oc4cc(C5NC(=S)N(c6ccccc6)C5=O)ccc4O)c3)NC1=O)c1ccc(O)c(c1)-c1c(cc(O)c(CNC3C4CC5CC(C4)CC3C5)c1O)[C@H](C(=O)O)NC2=O (stereo partly specified) | 242 | 17 | 13 | 73 | > 250 |  |  |  | > 100 | 2.9 | 
4 | COC(=O)[C@@H]1NC(=O)C2NC(=O)C(NC(=O)C3NC(=O)C4NC(=O)C(Cc5ccc(c(Cl)c5)Oc5cc3cc(c5O)Oc3ccc(cc3Cl)C2O)NC(=O)C(N)c2ccc(O)c(c2)Oc2cc(O)cc4c2)c2ccc(O)c(c2)-c2c(O)cc(O)cc21 (stereo partly specified) | 248 | 15 | 9.5 | 364 | > 500 |  |  |  | > 100 | 12 | 
5 | CNC(CC(C)C)C(=O)NC1C(=O)NC(CC(N)=O)C(=O)NC2C(=O)NC3C(=O)NC(C(=O)N[C@@H](C(=O)O)c4cc(O)c(CN5CCN(Cc6ccc(-c7ccccc7)cc6)CC5)c(O)c4-c4cc3ccc4O)C(O)c3ccc(cc3)Oc3cc2cc(c3O)Oc2ccc(cc2Cl)C1O (stereo partly specified) | > 500 | 12 | 5.5 | 250 | > 500 |  |  |  | > 100 | 13 | 
6 | CN[C@H](CC(C)C)C(=O)N[C@H]1C(=O)N[C@@H](CC(N)=O)C(=O)N[C@H]2C(=O)N[C@H]3C(=O)N[C@H](C(=O)N[C@H](C(=O)O)c4cc(O)cc(O)c4-c4cc3ccc4O)[C@H](O[C@H]3C[C@](C)(N)[C@@H](O)[C@H](C)O3)c3ccc(cc3)Oc3cc2cc(c3O[C@@H]2O[C@H](CO)[C@@H](O)[C@H](O)[C@H]2O[C@H]2C[C@](C)(N)[C@@H](O)[C@H](C)O2)Oc2ccc(cc2Cl)[C@H]1O | > 500 | > 250 | > 250 | > 500 | > 500 |  |  |  | > 100 | > 100 | 
7 | CCCCc1ccc(CN2CCN(Cc3c(O)cc4c(c3O)-c3cc(ccc3O)C3NC(=O)C5NC(=O)C6NC(=O)C(Cc7ccc(c(Cl)c7)Oc7cc5cc(c7O)Oc5ccc(cc5Cl)C(O)C(NC3=O)C(=O)N[C@H]4C(=O)NCCCN(C)C)NC(=O)C(N)c3ccc(O)c(c3)Oc3cc(O)cc6c3)CC2)cc1 (stereo partly specified) | > 500 |  | 3 | 29 | 108 | > 250 | 5 µM and 13 µM | 4 | 20 (≈ 30.5 µg/mL) | 2.4 | 3.5
8 | CCCCc1ccc(CNCc2c(O)cc3c(c2O)-c2cc(ccc2O)C2NC(=O)C4NC(=O)C5NC(=O)C(Cc6ccc(c(Cl)c6)Oc6cc4cc(c6O)Oc4ccc(cc4Cl)C(O)C(NC2=O)C(=O)N[C@H]3C(=O)NC)NC(=O)C(N)c2ccc(O)c(c2)Oc2cc(O)cc5c2)cc1 (stereo partly specified) | > 100 | 12 | 9.7 | > 100 | > 100 |  |  |  | 20 (≈ 27.7 µg/mL) | > 4 | 
9 | NC1C(=O)NC2Cc3ccc(c(Cl)c3)Oc3cc4cc(c3O)Oc3ccc(cc3Cl)C(O)C3NC(=O)C(NC(=O)C4NC(=O)C(NC2=O)c2cc(O)cc(c2)Oc2cc1ccc2O)c1ccc(O)c(c1)-c1c(cc(O)c(CNC2C4CC5CC(C4)CC2C5)c1O)[C@H](C(=O)NC1C2CC4CC(C2)CC1C4)NC3=O (stereo partly specified) | > 250 | 3.5 | 2.5 | 202 | > 250 |  |  |  | > 20 | 2 | 

More lines, main results first:

Row | IC50 (CCRF-CEM; Homo sapiens, CCRF-CEM) [µM] | EC50 ([2]; Human immunodeficiency virus 2) [µM] | EC50 ([3]; Human immunodeficiency virus 1) [µM] | IC50 (L1210) [µM] | IC50 (MOLT-4) [µM] | IC50 (CCRF-CEM; ccrf-cem) [µM] | EC50 [2] | EC50 [3] [µM] | Structure (SMILES) | MIC (Mus musculus [1]) [µM] | EC50 (Mus musculus [4]; Mus musculus, C3H/3T3) [µM] | EC50 (Mus musculus [4]) [µM]
10 | > 500 | 17 | 15 | > 500 | > 500 |  |  |  | NCCCCCCNC(=O)[C@@H]1NC(=O)C2NC(=O)C(NC(=O)C3NC(=O)C4NC(=O)C(Cc5ccc(c(Cl)c5)Oc5cc3cc(c5O)Oc3ccc(cc3Cl)C2O)NC(=O)C(N)c2ccc(O)c(c2)Oc2cc(O)cc4c2)c2ccc(O)c(c2)-c2c(O)cc(O)cc21 (stereo partly specified) | 20 (≈ 25.9 µg/mL) | > 4 | 
11 | 106 | > 50 | 22 | 136 | 72 |  |  |  | CN[C@H](CC(C)C)C(=O)N[C@H]1C(=O)N[C@@H](CC(N)=O)C(=O)N[C@H]2C(=O)N[C@H]3C(=O)N[C@H](C(=O)N[C@H](C(=O)O)c4cc(O)c(CNCc5ccc(-c6ccc(Cl)cc6)cc5)c(O)c4-c4cc3ccc4O)[C@H](O[C@H]3C[C@](C)(N)[C@@H](O)[C@H](C)O3)c3ccc(cc3)Oc3cc2cc(c3O[C@@H]2O[C@H](CO)[C@@H](O)[C@H](O)[C@H]2O[C@H]2C[C@](C)(N)[C@@H](O)[C@H](C)O2)Oc2ccc(cc2Cl)[C@H]1O | > 20 | > 4 | 
12 | > 250 | 17 | 5 | 212 | > 250 |  |  |  | CNC(=O)[C@@H]1NC(=O)C2NC(=O)C(NC(=O)C3NC(=O)C4NC(=O)C(Cc5ccc(c(Cl)c5)Oc5cc3cc(c5O)Oc3ccc(cc3Cl)C2O)NC(=O)C(N)c2ccc(O)c(c2)Oc2cc(O)cc4c2)c2ccc(O)c(c2)-c2c1cc(O)c(CNC1C3CC4CC(C3)CC1C4)c2O (stereo partly specified) | > 20 | 9.5 | 
13 | > 500 | 100 | 17 | > 500 | > 500 |  |  |  | CC(=O)N[C@@H]1[C@H](OC2c3ccc(c(Cl)c3)Oc3cc4cc(c3O[C@@H]3O[C@@H](CO)[C@@H](O)[C@H](O)[C@@H]3NC(=O)CCCCCCC(C)C)Oc3ccc(cc3Cl)C(O)C3NC(=O)C(N)c5ccc(O)c(c5)Oc5cc(O)cc(c5)C(NC3=O)C(=O)NC4C(=O)NC3C(=O)NC2C(=O)N[C@@H](C(=O)O)c2cc(O)cc(O[C@H]4O[C@H](CO)[C@@H](O)[C@@H](O)[C@@H]4O)c2-c2cc3ccc2O)O[C@@H](CO)[C@@H](O)[C@@H]1O (stereo partly specified) | > 100 | > 100 | 
14 | > 100 | 3.5 | 4 | 84 | > 100 |  |  |  | CNC(=O)[C@@H]1NC(=O)C2NC(=O)C(NC(=O)C3NC(=O)C(CC(N)=O)NC(=O)C(NC(=O)C(CC(C)C)N(C)C(=O)OC(C)(C)C)C(O)c4ccc(c(Cl)c4)Oc4cc3cc(c4O)Oc3ccc(cc3)C2O)c2ccc(O)c(c2)-c2c1cc(O)c(CN1CCN(Cc3ccc(-c4ccccc4)cc3)CC1)c2O (stereo partly specified) | 20 (≈ 29.7 µg/mL) | > 4 | 
